# ChEMBL document CHEMBL1126842, “Inhibition of herpes simplex virus type 1 ribonucleotide reductase by substituted tetrapeptide derivatives” (J Med Chem, 1993)
# Where a SMILES comes first, the peptide text is derived from it. [ ]: non-standard residue; d: D form. The star is where a group is joined. ξ: configuration not given here. Asp(3,3-Me2) = CC(C)(C(=O)O)[C@H](N)C(=O)O; Cyclohexanecarbonyl = O=C(C1CCCCC1)*; Butanoyl(2-Et) = CCC(CC)C(=O)*; Thr(3ξ) = CC(O)[C@H](N)C(=O)O; Tle = CC(C)(C)[C@H](N)C(=O)O; Leu(ol) = CC(C)C[C@H](N)CO; Isovaleryl = CC(C)CC(=O)*; Isobutyryl = CC(C)C(=O)*; Piperidide = C1CCN(*)CC1; Pyrrolidide = C1CCN(*)C1; X1 = CC(C)C(C(=O)*)C(C)C; Bn = c1ccc(C*)cc1
# System: not listed separately
# Assay: Inhibition of Herpes simplex virus type 1 ribonucleotide reductase
# Format: functional, Human alphaherpesvirus 1
# How it was run: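 IC50 taken as the mean of at least three separate determinations, with standard deviation from the mean reported; one entry came from a single determination.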
row,Compound,IC50 [µM]
1,CCC(CC)C(=O)N[C@H](C(=O)N[C@@H](CC(=O)N1CCCC1)C(=O)N[C@@H](CC(=O)O)C(=O)NCCC(C)(C)C)C(C)(C)C,19
2,CCC(CC)C(=O)N[C@H](C(=O)N[C@@H](CC(=O)N1CCCC1)C(=O)N[C@@H](CC(=O)O)C(=O)NC(CO)CO)C(C)(C)C,> 1000
3,CCC(CC)C(=O)N[C@H](C(=O)N[C@@H](CCC1CCCC1)C(=O)N[C@@H](CC(=O)O)C(=O)N[C@@H](CC(C)C)C(=O)O)C(C)(C)C,64
4,CCC(CC)C(=O)N[C@H](C(=O)N[C@@H](CC(=O)N1CCCC1)C(=O)N[C@@H](CC(=O)O)C(=O)N[C@H](CO)CC(C)(C)C)C(C)(C)C,1.9
5,CCC(CC)C(=O)N[C@H](C(=O)N[C@@H](CC(=O)N1CCCC1)C(=O)N[C@@H](CC(=O)O)C(=O)N[C@H](CO)CC1CCCCC1)C(C)(C)C,8.1
6,CCC(CC)C(=O)N[C@H](C(=O)N[C@@H](CC(=O)C1CCCC1)C(=O)N[C@@H](CC(=O)O)C(=O)N[C@@H](CC(C)C)C(=O)O)C(C)(C)C,1.3
7,CC(C)C[C@H](NC(=O)[C@H](CC(=O)O)NC(=O)[C@H](CC(N)=O)NC(=O)[C@@H](NC(=O)[C@@H](NC(=O)[C@H](C)NC(=O)CNC(=O)[C@H](C)NC(=O)[C@@H](N)Cc1ccc(O)cc1)C(C)C)C(C)C)C(=O)O,38
8,CC[C@H](C)[C@H](NC(C)=O)C(=O)N[C@@H](CC(=O)N1CCCC1)C(=O)N[C@@H](CC(=O)O)C(=O)N[C@@H](CC(C)C)C(=O)O (Ac-ID(Pyrrolidide)DL-OH),> 1000
9,CC[C@H](C)[C@H](NC(=O)C1CCCCC1)C(=O)N[C@@H](CC(=O)N1CCCC1)C(=O)N[C@@H](CC(=O)O)C(=O)N[C@@H](CC(C)C)C(=O)O (Cyclohexanecarbonyl-ID(Pyrrolidide)DL-OH),1.5
10,CC[C@H](C)[C@H](NC(=O)[C@@H](N)C(C)C)C(=O)N[C@@H](CC(=O)N1CCCC1)C(=O)N[C@@H](CC(=O)O)C(=O)N[C@@H](CC(C)C)C(=O)O (H-VID(Pyrrolidide)DL-OH),13
11,CC(C)C[C@H](NC(=O)[C@H](CC(=O)O)NC(=O)[C@H](CC(N)=O)NC(=O)[C@@H](N)C(C)C)C(=O)O (H-VNDL-OH),> 2000
12,CC[C@H](C)[C@H](NC(=O)C(C)C)C(=O)N[C@@H](CC(=O)N1CCCC1)C(=O)N[C@@H](CC(=O)O)C(=O)N[C@@H](CC(C)C)C(=O)O (Isobutyryl-ID(Pyrrolidide)DL-OH),10
13,CC[C@H](C)[C@H](NC(=O)CC(C)C)C(=O)N[C@@H](CC(=O)N1CCCC1)C(=O)N[C@@H](CC(=O)O)C(=O)N[C@@H](CC(C)C)C(=O)O (Isovaleryl-ID(Pyrrolidide)DL-OH),3
14,CC[C@H](C)[C@H](NC(=O)C(C(C)C)C(C)C)C(=O)N[C@@H](CC(=O)N1CCCC1)C(=O)N[C@@H](CC(=O)O)C(=O)N[C@@H](CC(C)C)C(=O)O (X1-ID(Pyrrolidide)DL-OH),2
15,CCC(CC)C(=O)N[C@@H](C)C(=O)N[C@@H](CC(=O)N1CCCC1)C(=O)N[C@@H](CC(=O)O)C(=O)N[C@@H](CC(C)C)C(=O)O ({Butanoyl(2-Et)}-AD(Pyrrolidide)DL-OH),11
16,CCC(CC)C(=O)N[C@@H](CC(=O)O)C(=O)N[C@@H](CC(=O)N1CCCC1)C(=O)N[C@@H](CC(=O)O)C(=O)N[C@@H](CC(C)C)C(=O)O ({Butanoyl(2-Et)}-DD(Pyrrolidide)DL-OH),6.1
17,CCC(CC)C(=O)NCC(=O)N[C@@H](CC(=O)N1CCCC1)C(=O)N[C@@H](CC(=O)O)C(=O)N[C@@H](CC(C)C)C(=O)O ({Butanoyl(2-Et)}-GD(Pyrrolidide)DL-OH),77
18,CCC(CC)C(=O)N[C@H](C(=O)N[C@@H](CC(=O)N1CCCC1)C(=O)N[C@@H](CC(=O)O)C(=O)N[C@@H](CC(C)C)C(=O)O)[C@@H](C)CC ({Butanoyl(2-Et)}-ID(Pyrrolidide)DL-OH),1.5

row,Compound,IC50 [µM]
1,CCC(CC)C(=O)N[C@@H](CCCCN)C(=O)N[C@@H](CC(=O)N1CCCC1)C(=O)N[C@@H](CC(=O)O)C(=O)N[C@@H](CC(C)C)C(=O)O ({Butanoyl(2-Et)}-KD(Pyrrolidide)DL-OH),14
2,CCC(CC)C(=O)N[C@H](C(=O)N[C@@H](CC(=O)N1CCCC1)C(=O)N[C@@H](CC(=O)O)C(=O)N[C@@H](CC(C)C)C(=O)O)[C@@H](C)O ({Butanoyl(2-Et)}-TD(Pyrrolidide)DL-OH),4.4
3,CCC(CC)C(=O)N[C@H](C(=O)N[C@@H](CC(=O)N1CCCC1)C(=O)N[C@@H](CC(=O)O)C(=O)N[C@@H](CC(C)C)C(=O)O)C(C)OCc1ccccc1 (stereo partly drawn) ({Butanoyl(2-Et)}-[Thr(3ξ)](Bn)D(Pyrrolidide)DL-OH),3.1
4,CCNC(=O)C[C@H](NC(=O)[C@@H](NC(=O)C(CC)CC)C(C)(C)C)C(=O)N[C@@H](CC(=O)O)C(=O)N[C@@H](CC(C)C)C(=O)O ({Butanoyl(2-Et)}-[Tle]D(NHEt)DL-OH),6.9
5,CCOC(=O)C[C@H](NC(=O)[C@@H](NC(=O)C(CC)CC)C(C)(C)C)C(=O)N[C@@H](CC(=O)O)C(=O)N[C@@H](CC(C)C)C(=O)O ({Butanoyl(2-Et)}-[Tle]D(OEt)DL-OH),4.7
6,CCC(CC)C(=O)N[C@H](C(=O)N[C@@H](CC(=O)N1CCCCC1)C(=O)N[C@@H](CC(=O)O)C(=O)N[C@@H](CC(C)C)C(=O)O)C(C)(C)C ({Butanoyl(2-Et)}-[Tle]D(Piperidide)DL-OH),1.3
7,CCC(CC)C(=O)N[C@H](C(=O)N[C@@H](CC(=O)N1CCCC1)C(=O)N[C@@H](C)C(=O)N[C@@H](CC(C)C)C(=O)O)C(C)(C)C ({Butanoyl(2-Et)}-[Tle]D(Pyrrolidide)AL-OH),> 1000
8,CCC(CC)C(=O)N[C@H](C(=O)N[C@@H](CC(=O)N1CCCC1)C(=O)N[C@@H](CC(=O)O)C(=O)N[C@@H](C)C(=O)O)C(C)(C)C ({Butanoyl(2-Et)}-[Tle]D(Pyrrolidide)DA-OH),> 1000
9,CCC(CC)C(=O)N[C@H](C(=O)N[C@@H](CC(=O)N1CCCC1)C(=O)N[C@@H](CC(=O)O)C(=O)N[C@@H](CC(C)C)C(=O)O)C(C)(C)C ({Butanoyl(2-Et)}-[Tle]D(Pyrrolidide)DL-OH),0.6
10,CCC(CC)C(=O)N[C@H](C(=O)N[C@@H](CC(=O)N1CCCC1)C(=O)N[C@@H](CC(=O)O)C(=O)N[C@H](CO)CC(C)C)C(C)(C)C ({Butanoyl(2-Et)}-[Tle]D(Pyrrolidide)D[Leu(ol)]),5.6
11,CCC(CC)C(=O)N[C@H](C(=O)N[C@@H](CC(=O)N1CCCC1)C(=O)N[C@@H](CCC(=O)O)C(=O)N[C@@H](CC(C)C)C(=O)O)C(C)(C)C ({Butanoyl(2-Et)}-[Tle]D(Pyrrolidide)EL-OH),> 1000
12,"CCC(CC)C(=O)N[C@H](C(=O)N[C@@H](CC(=O)N1CCCC1)C(=O)N[C@H](C(=O)N[C@@H](CC(C)C)C(=O)O)C(C)(C)C(=O)O)C(C)(C)C ({Butanoyl(2-Et)}-[Tle]D(Pyrrolidide)[Asp(3,3-Me2)]L-OH)",0.18
13,CCC(CC)C(=O)N[C@H](C(=O)N[C@@H](CCC(=O)N1CCCC1)C(=O)N[C@@H](CC(=O)O)C(=O)N[C@@H](CC(C)C)C(=O)O)C(C)(C)C ({Butanoyl(2-Et)}-[Tle]E(Pyrrolidide)DL-OH),> 1000
14,CCC(CC)C(=O)N[C@H](C(=O)N[C@@H](CC(N)=O)C(=O)N[C@@H](CC(=O)O)C(=O)N[C@@H](CC(C)C)C(=O)O)C(C)(C)C ({Butanoyl(2-Et)}-[Tle]NDL-OH),100
15,H-AGAVVNDL-OH,280
16,H-AVVNDL-OH,190
17,H-GAVVNDL-OH,220
18,H-YAGAVVND-OH,> 2000

# Molecular target: T1, Ribonucleoside-diphosphate reductase large subunit (Homo sapiens, UniProt P23921)
# T1 sequence (P23921 whole entry): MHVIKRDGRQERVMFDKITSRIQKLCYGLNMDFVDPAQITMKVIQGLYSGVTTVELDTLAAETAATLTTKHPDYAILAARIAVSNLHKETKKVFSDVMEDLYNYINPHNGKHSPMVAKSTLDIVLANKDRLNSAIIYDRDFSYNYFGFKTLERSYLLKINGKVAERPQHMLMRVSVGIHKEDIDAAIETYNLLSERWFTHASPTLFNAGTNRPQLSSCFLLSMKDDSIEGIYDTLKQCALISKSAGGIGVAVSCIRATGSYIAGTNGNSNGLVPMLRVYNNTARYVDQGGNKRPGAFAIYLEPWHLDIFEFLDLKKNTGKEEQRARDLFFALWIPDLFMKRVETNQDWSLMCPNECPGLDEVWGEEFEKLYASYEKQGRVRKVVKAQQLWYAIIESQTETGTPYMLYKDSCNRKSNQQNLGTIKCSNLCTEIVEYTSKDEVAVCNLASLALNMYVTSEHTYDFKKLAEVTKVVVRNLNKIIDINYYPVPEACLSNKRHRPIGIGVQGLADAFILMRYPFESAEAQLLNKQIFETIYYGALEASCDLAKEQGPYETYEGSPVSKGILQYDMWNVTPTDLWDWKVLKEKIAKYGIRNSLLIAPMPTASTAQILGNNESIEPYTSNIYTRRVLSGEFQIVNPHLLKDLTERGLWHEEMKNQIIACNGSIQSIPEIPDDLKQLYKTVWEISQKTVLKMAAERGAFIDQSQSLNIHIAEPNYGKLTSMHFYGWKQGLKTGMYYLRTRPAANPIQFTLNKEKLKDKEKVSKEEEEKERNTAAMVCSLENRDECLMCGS
# Assay: Tested for inhibition of human ribonucleotide reductase
row,Compound,IC50 [µM]
1,CCC(CC)C(=O)N[C@H](C(=O)N[C@@H](CC(=O)N1CCCC1)C(=O)N[C@@H](CC(=O)O)C(=O)N[C@@H](CC(C)C)C(=O)O)[C@@H](C)CC ({Butanoyl(2-Et)}-ID(Pyrrolidide)DL-OH),> 1000
2,CCC(CC)C(=O)N[C@H](C(=O)N[C@@H](CC(=O)N1CCCC1)C(=O)N[C@@H](CC(=O)O)C(=O)N[C@@H](CC(C)C)C(=O)O)C(C)(C)C ({Butanoyl(2-Et)}-[Tle]D(Pyrrolidide)DL-OH),> 1000
